Experimental data taken from ChEMBL document CHEMBL5154715, “Phenolic Lipids Derived from Cashew Nut Shell Liquid to Treat Metabolic Diseases” (J Med Chem, 2022).
Active and inactive are the calls of the source. No cut-off for these calls is given here.

Key:
[1] = molecular target: T1, Peroxisome proliferator-activated receptor delta (Homo sapiens) (UniProt Q03181);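 note: reporter gene assay with luciferase read-out normalized to beta-galactosidase, measuring agonist activation of PPARδ expressed in HEK293 cells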
T1 sequence (whole entry): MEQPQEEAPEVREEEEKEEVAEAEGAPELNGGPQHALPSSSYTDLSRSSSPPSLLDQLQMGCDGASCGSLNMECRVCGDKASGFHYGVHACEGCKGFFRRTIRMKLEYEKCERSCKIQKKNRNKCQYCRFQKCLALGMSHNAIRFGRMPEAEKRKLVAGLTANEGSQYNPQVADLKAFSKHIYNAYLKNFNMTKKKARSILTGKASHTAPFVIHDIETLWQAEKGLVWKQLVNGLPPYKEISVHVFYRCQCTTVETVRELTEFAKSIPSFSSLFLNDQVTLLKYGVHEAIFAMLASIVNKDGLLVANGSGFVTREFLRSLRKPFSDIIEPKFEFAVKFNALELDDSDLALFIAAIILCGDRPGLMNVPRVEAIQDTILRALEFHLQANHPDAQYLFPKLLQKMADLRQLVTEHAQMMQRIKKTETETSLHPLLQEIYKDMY

[2] = molecular target: T2, Peroxisome proliferator-activated receptor gamma (Homo sapiens, UniProt P37231); assay: Agonist activity at human PPARgamma expressed in HEK293 cells by luciferase/beta-galactosidase reporter gene assay; assay type: cell-based
T2 sequence (P37231 whole entry): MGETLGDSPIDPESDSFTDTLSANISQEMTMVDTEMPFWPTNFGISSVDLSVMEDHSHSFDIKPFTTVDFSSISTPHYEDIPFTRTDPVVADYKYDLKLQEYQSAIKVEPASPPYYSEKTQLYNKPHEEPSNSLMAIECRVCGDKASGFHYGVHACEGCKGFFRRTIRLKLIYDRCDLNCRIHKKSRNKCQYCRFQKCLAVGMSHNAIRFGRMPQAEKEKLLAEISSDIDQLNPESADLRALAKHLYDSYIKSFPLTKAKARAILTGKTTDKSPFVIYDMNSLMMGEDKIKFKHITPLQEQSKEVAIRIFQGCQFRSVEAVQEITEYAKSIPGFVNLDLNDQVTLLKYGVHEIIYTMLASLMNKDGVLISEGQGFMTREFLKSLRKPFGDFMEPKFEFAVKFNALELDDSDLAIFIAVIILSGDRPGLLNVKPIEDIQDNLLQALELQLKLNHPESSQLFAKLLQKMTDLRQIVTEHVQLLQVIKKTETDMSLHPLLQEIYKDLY
Summary of the method: (§1)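 HEK293 cells in charcoal-stripped FBS, calcium phosphate co-transfected with GAL4-hPPAR LBD fusion, UAS-luciferase and β-galactosidase. Ligand added 6–8 h post transfection, full dose–response, harvested 14–16 h later. Luciferase normalized to β-galactosidase.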

[3] = Metabolic stability in C57BL/6 mouse liver microsomes assessed as half life; assay type: ADME, Microsome; details: time 2 min
[4] = AUC (0 to infinity) in C57BL/6 mouse at 100 mg/kg, po […] by LC-MS/MS analysis; assay type: ADME, organism-based; design: dose 100 mg/kg, route po; details: in vivo
[5] = molecular target: T3, Peroxisome proliferator-activated receptor alpha (Homo sapiens) (UniProt Q07869); assay: Agonist activity at human PPARalpha expressed in HEK293 cells assessed as maximal activity by luciferase/beta-galactosidase reporter gene assay relative to GW7647; assay type: cell-based
T3 sequence (whole entry): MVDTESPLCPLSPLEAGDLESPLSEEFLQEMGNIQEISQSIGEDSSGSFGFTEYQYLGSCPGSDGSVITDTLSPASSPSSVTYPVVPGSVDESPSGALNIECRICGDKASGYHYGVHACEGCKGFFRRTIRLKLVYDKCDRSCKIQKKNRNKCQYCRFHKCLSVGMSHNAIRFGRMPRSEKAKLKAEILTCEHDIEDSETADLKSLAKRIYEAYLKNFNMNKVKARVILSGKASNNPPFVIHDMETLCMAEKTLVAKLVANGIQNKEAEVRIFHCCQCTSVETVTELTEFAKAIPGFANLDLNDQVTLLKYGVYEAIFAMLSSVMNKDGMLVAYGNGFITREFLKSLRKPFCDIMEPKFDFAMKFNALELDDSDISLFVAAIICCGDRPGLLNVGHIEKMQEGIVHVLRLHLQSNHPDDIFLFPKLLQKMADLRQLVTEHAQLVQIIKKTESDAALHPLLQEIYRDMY
Summary of the method: as §1

[6] = Metabolic stability in C57BL/6 mouse liver microsomes assessed as parent compound remaining incubated for 120 mins; assay type: ADME, Microsome; details: read-out: Stability
[7] = molecular target: T4, Peroxisome proliferator-activated receptor alpha (Mus musculus) (UniProt P23204); assay: Agonist activity at human PPARalpha in mouse hepatocytes assessed as induction of Fgf21 mRNA expression at 50 uM incubated for 16 hrs by quantitative real-time PCR analysis; assay type: cell-based; details: Hepatocyte, filed as agonist
T4 sequence (whole entry): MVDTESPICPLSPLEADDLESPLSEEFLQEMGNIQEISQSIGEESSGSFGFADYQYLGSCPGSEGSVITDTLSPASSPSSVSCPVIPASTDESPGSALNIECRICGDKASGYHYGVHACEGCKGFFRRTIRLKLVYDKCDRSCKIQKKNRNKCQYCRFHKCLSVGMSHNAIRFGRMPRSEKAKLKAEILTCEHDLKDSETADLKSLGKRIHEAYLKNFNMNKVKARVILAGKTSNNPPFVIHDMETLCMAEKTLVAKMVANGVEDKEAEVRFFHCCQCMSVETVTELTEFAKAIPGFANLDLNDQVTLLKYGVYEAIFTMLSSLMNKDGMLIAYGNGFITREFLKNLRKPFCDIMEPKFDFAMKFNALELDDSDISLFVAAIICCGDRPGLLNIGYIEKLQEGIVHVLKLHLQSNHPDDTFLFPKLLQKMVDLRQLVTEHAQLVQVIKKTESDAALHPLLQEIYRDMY
Summary of the method: (§2)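 Collagenase-perfused mouse primary hepatocytes from WT mice, plated 2 h in attachment medium, overnight in M199 with 5% charcoal-stripped FBS and 1 nM insulin. Treated next day in serum-free M199 with 50 μM compound for 16 h. RNA qPCR (SYBR Green), comparative Ct method.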

[8] = molecular target: T4, Peroxisome proliferator-activated receptor alpha (Mus musculus); assay: Agonist activity at human PPARalpha in mouse hepatocytes assessed as induction of Pdk4 mRNA expression at 50 uM incubated for 16 hrs by quantitative real-time PCR analysis; assay type: cell-based; details: Hepatocyte, filed as agonist
Summary of the method: as §2

[9] = Elimination rate constant in C57BL/6 mouse at 100 mg/kg, po […] by LC-MS/MS analysis; assay type: ADME, organism-based; details: in vivo
[10] = molecular target: T5, Peroxisome proliferator-activated receptor alpha (Homo sapiens, UniProt Q07869); assay: Agonist activity at human PPARalpha expressed in HEK293 cells by luciferase/beta-galactosidase reporter gene assay; assay type: cell-based
T5 sequence (Q07869 whole entry): T3 sequence (whole entry)
Summary of the method: as §1

Danio rerio [11] = assay: In vivo agonist activity at human GFP-tagged PPARalpha in transgenic zebrafish assessed as increase in GFP expression in brain at 1.5 uM measured after 14 hrs by microscopy
Danio rerio [12] = assay: In vivo agonist activity at human GFP-tagged PPARalpha in transgenic zebrafish assessed as increase in GFP expression in muscle at 1.5 uM measured after 14 hrs by microscopy

| Compound | EC50 ([1]; HEK293, filed as agonist) | EC50 [2] | half-life [3] | AUC(0-inf) [4] | Emax [5] | remaining at 2 h [6] | Activity [7] | Activity [8] | k el [9] | EC50 [10] | EC50 ([1]; HEK293) | Activity (Danio rerio [11]) | Emax ([5]; filed as agonist) | Activity (Danio rerio [12]) |
| --- | --- | --- | --- | --- | --- | --- | --- | --- | --- | --- | --- | --- | --- | --- |
| CCCCCCCCCCCCCCCc1cccc(OC(C)(C)C(=O)O)c1 | 33 µM | 0.9 µM | 6 h | 717 µg·h/mL | 30% | 79% | Active | Active | 8.28e-05 s⁻¹ | 0.5 µM |  |  |  |  |
| CCCCCCCCCCCCCCCc1cccc(OC(C)=O)c1C(=O)O |  |  | 0.0333 h |  |  | 0% |  | Active |  | 2.4 µM | > 50 µM | Active | > 90% | Active |
| CCCCCC/C=C\CCCCCCCc1cccc(OC(C)(C)C(=O)O)c1 | 21 µM | 1.78 µM | 13.9 h |  |  | 90% | Active | Active |  | 0.7 µM |  |  | > 90% |  |
